Laboratory results published in ChEMBL document CHEMBL1159071, “Discovery of 4-(5-methyloxazolo[4,5-b]pyridin-2-yl)-1,4-diazabicyclo[3.2.2]nonane (CP-810,123), a novel alpha 7 nicotinic acetylcholine receptor agonist for the treatment of cognitive disorders in schizophrenia: synthesis, SAR development, and in vivo efficacy in cognition models” (J Med Chem, 2010).

Assays:
[1] = target: T1, 5-hydroxytryptamine receptor 3A (Mus musculus, UniProt P23979); test: Displacement of [3H]LY278584 from mouse 5HT3 receptor expressed in HEK293 cells; format: cell-based
T1 sequence (P23979 whole entry): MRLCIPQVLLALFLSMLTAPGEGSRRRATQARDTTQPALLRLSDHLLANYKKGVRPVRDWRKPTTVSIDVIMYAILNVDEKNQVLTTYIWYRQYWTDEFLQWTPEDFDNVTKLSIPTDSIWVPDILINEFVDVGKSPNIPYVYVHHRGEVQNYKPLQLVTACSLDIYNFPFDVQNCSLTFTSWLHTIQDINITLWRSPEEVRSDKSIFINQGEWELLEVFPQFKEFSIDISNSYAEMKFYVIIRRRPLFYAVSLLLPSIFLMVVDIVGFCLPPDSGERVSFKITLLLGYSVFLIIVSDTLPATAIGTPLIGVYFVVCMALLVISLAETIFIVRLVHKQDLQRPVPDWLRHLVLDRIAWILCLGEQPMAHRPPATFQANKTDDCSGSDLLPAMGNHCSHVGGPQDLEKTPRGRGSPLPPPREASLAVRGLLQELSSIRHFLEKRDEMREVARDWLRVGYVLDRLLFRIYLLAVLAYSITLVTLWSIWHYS
Procedure, shortened: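 Mouse 5-HT3A in HEK293 cell homogenate, 20 mM Tris-HCl pH 7.4 with 154 mM NaCl. [3H]LY278584 1 nM final; nonspecific binding with 10 μM ICS205-930; 60 min at 37 °C, then filtration onto PEI-soaked GF/B. Ki by Cheng-Prusoff; mean of three six-point curves in triplicate in one assay; tropisetron standard.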

[2] = Agonist activity at human alpha7 nAChR/mouse 5HT3 chimeric receptor expressed in SH-EP1 cells assessed as increase in intracellular calcium level; format: functional, cell-based
Procedure, shortened: (§1)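 α7-5HT3 chimera stably in SH-EP1 cells grown to confluence; loaded with Calcium Green 1 AM (2 μM final) 60 min at 37 °C. Compound added directly; calcium rise read by FLIPR (excitation 488 nm, emission >525 nm).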

[3] = target: Voltage-gated inwardly rectifying potassium channel KCNH2 (Homo sapiens, UniProt Q12809)
Voltage-gated inwardly rectifying potassium channel KCNH2, sequence (Q12809 whole entry): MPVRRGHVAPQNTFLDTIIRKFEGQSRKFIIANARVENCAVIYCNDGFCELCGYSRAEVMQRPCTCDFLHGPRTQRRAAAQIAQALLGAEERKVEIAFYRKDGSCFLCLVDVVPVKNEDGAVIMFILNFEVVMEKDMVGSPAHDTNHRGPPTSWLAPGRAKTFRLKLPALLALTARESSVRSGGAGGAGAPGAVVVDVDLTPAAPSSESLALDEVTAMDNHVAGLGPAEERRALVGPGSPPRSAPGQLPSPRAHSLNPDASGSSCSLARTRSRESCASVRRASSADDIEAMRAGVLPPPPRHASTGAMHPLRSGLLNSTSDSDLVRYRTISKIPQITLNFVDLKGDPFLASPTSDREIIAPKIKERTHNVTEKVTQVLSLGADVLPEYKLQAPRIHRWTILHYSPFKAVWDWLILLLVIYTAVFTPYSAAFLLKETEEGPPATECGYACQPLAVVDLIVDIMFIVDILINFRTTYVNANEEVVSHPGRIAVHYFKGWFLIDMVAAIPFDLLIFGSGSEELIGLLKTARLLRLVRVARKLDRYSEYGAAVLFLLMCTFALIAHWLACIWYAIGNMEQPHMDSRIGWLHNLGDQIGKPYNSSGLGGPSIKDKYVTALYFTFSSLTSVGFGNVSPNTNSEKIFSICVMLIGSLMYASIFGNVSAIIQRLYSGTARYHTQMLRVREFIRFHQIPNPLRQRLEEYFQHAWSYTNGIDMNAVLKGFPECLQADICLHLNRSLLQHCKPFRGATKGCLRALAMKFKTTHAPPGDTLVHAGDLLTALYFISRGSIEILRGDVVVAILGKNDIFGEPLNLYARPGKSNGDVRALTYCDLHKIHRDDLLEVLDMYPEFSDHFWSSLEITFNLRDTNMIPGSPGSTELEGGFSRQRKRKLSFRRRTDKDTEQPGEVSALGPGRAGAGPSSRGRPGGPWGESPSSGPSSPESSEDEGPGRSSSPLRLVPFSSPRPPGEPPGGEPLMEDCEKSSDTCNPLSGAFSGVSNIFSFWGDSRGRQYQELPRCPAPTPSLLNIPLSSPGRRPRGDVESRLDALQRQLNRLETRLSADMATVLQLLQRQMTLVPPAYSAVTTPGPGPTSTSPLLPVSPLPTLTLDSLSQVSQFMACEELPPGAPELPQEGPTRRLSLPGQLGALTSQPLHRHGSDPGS

[4] = Agonist activity at human alpha7 nAChR/mouse 5HT3 chimeric receptor expressed in SH-EP1 cells assessed as increase in intracellular calcium level relative to 100 uM nicotine; format: functional; procedure, shortened: as §1
[5] = target: T2, 5-hydroxytryptamine receptor 3A (Homo sapiens, UniProt P46098); test: […] at human 5HT3 receptor expressed in human skin epithelial cells assessed as stimulation of calcium flux by FLIPR assay; format: functional, cell-based, Epithelial cell
T2 sequence (P46098 whole entry): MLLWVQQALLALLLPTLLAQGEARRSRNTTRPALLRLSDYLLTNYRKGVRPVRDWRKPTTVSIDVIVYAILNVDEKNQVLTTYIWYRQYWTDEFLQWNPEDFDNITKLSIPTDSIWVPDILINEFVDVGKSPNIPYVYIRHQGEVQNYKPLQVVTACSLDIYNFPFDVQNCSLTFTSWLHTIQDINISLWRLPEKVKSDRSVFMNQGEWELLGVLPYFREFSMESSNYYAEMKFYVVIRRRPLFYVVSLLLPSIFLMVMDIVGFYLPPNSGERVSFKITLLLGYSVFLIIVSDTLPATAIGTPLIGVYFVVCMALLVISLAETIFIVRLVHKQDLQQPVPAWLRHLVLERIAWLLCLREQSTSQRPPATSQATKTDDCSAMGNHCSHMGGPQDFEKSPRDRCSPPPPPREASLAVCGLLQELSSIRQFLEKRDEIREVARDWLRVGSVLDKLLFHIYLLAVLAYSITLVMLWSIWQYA
Procedure, shortened: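 Human 5-HT3A stably in human skin epithelial cells, plated 15 000 cells/well 2 days ahead; loaded 1 h at 37 °C with Fluo-4 (8 μM final), washed into HBSS with 20 mM Tris-HEPES, 1 μM atropine, 4 mM Ca2+, pH 7.4. Compound added 2 min, then 5-HT challenge (250 nM final) 2 min; FLIPR calcium read.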

[6] = target: Neuronal acetylcholine receptor subunit alpha-7 (Rattus norvegicus, UniProt Q05941); test: Displacement of [125I]BTX from rat alpha7 nicotinic acetylcholine receptor expressed in GH4C1 cells; format: cell-based, GH4-C1
Neuronal acetylcholine receptor subunit alpha-7, sequence (Q05941 whole entry): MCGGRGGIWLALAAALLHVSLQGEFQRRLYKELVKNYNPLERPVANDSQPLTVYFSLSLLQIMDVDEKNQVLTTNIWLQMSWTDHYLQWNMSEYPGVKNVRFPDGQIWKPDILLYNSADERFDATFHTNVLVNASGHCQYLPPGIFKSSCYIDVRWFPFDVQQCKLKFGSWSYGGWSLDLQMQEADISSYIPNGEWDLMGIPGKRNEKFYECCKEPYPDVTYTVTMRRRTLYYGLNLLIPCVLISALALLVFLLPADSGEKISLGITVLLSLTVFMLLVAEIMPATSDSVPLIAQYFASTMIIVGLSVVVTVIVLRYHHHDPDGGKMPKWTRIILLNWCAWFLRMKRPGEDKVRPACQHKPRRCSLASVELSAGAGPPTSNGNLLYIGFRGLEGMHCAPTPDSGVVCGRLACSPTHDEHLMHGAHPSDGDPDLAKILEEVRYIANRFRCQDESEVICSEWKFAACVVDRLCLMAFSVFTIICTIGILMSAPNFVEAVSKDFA
Procedure, shortened: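 GH4C1 membranes (20 mM HEPES, 118 mM NaCl, 4.5 mM KCl, 2.5 mM CaCl2, 1.2 mM MgSO4, pH 7.5) incubated 2 h at 37 °C with [125I]α-bungarotoxin 0.4 nM final. Nonspecific binding with 1 μM methyllycaconitine; filtration onto PEI-treated GF/B filters. Ki = IC50/(1+[L]/KD); six-point curves in triplicate; geometric mean with 95% CI.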

CHO = test: Toxicity in CHO cells assessed as induction of DNA fragments by in vitro micronucleus assay; format: cell-based, Cricetulus griseus; conditions: chinese hamster
[7] = target: Neuronal acetylcholine receptor subunit alpha-7 (Rattus norvegicus) (UniProt Q05941); test: Agonist activity at rat alpha7 nicotinic acetylcholine receptor expressed in Xenopus oocytes assessed as stimulation of channel currents at 32 uM at holding potential of -60/-90 mV by electrophysiology method relative to 50 uM nicotine; format: functional, cell-based; conditions: Oocyte
Neuronal acetylcholine receptor subunit alpha-7 (Rattus norvegicus), sequence (Q05941 whole entry): as above
Procedure, shortened: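 Xenopus oocytes defolliculated with collagenase (1.3 mg/mL, 3 h), injected with 10-50 ng rat α7 cRNA, kept in Barth's saline up to 2 weeks. Voltage clamp at -60 or -90 mV; current evoked by compound at 32 μM given as % of the 50 μM nicotine response (set to 100%).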

[8] = Selectivity for rat alpha7 nicotinic acetylcholine receptor over mouse 5HT3 receptor
[9] = target: Neuronal acetylcholine receptor; alpha3/beta4 (Homo sapiens, UniProt P30926+P32297); test: Displacement of [3H]epibatidine from alpha3beta4 nAChR expressed in IMR32 cells; format: cell-based, IMR-32
Neuronal acetylcholine receptor; alpha3/beta4, sequence (P30926 whole entry): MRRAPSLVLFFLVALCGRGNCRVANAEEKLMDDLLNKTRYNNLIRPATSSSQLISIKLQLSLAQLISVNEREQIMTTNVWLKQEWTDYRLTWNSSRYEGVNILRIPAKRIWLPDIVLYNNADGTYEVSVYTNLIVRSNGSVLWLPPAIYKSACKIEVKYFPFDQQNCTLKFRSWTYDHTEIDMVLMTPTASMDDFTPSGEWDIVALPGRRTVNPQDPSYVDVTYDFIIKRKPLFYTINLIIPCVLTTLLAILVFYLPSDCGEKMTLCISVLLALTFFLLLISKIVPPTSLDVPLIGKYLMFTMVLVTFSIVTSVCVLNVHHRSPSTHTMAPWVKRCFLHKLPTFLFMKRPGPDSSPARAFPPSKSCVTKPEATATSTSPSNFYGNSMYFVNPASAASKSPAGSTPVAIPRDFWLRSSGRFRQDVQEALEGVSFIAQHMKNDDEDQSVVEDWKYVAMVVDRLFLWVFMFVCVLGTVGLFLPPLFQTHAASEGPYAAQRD
Neuronal acetylcholine receptor; alpha3/beta4, sequence (P32297 whole entry): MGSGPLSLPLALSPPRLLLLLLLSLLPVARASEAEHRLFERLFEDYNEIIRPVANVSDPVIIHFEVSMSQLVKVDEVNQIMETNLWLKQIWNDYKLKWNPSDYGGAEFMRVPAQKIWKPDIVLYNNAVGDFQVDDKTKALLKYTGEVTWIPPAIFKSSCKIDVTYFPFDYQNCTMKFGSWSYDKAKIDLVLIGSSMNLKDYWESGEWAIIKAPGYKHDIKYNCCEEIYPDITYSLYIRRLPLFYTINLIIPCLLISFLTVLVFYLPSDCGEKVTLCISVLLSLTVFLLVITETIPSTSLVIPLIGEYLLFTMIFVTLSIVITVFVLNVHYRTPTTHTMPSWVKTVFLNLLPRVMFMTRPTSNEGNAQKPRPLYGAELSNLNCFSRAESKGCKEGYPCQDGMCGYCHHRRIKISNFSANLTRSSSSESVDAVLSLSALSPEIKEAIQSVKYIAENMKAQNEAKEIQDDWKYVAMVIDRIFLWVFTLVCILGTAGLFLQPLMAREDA
Procedure, shortened: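 Alpha3β4 binding in IMR32 cells with [3H]epibatidine radioligand. Six-point concentration-response curve run in triplicate and averaged.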

SMILES	Ki [1]	EC50 [2]	IC50 [3]	Efficacy [4]	IC50 [5]	Ki [6]	Activity (CHO)	Activity [7]	Ratio Ki [8]	IC50 [9]
Cc1nc2nc(N3CCN4CCC3CC4)oc2cc1Cl	244 nM	160 nM	16200 nM	58%	70 nM	3.19 nM	Non-toxic	–	–	–
Clc1ccc2oc(N3CCN4CCC3CC4)nc2c1	1.2 nM	–	–	–	–	1.92 nM	–	122%	–	–
Clc1cnc2nc(N3CCN4CCC3CC4)oc2c1	1370 nM	160 nM	–	83%	484 nM	1 nM	–	–	–	–
Cc1ccc2nc(N3CCN4CCC3CC4)oc2n1	126 nM	1200 nM	–	59%	–	88.6 nM	–	–	–	–
c1cc2oc(N3CCN4CCC3CC4)nc2nc1N1CCCCC1	1140 nM	1900 nM	–	30%	–	67.1 nM	–	–	–	–
c1ccc(-c2ccc3oc(N4CCN5CCC4CC5)nc3n2)cc1	> 3580 nM	320 nM	–	71%	–	3.22 nM	–	–	3	–
O=C(Oc1ccccc1)N1CCN2CCC1CC2	3990 nM	–	–	–	–	–	–	–	–	–
COc1ccc2oc(N3CCN4CCC3CC4)nc2n1	141 nM	1000 nM	–	56%	–	24.9 nM	–	–	–	–
Fc1ccc2oc(N3CCN4CCC3CC4)nc2c1	3.9 nM	–	–	–	–	20.7 nM	–	315%	–	–
CCc1ccc2oc(N3CCN4CCC3CC4)nc2n1	> 5260 nM	100 nM	–	34%	3310 nM	18.7 nM	Non-toxic	–	–	–
c1cncc(-c2cnc3nc(N4CCN5CCC4CC5)oc3c2)c1	> 5350 nM	430 nM	–	70%	–	119 nM	–	–	–	–
CC(C)c1ccc2oc(N3CCN4CCC3CC4)nc2n1	> 5290 nM	580 nM	–	68%	–	9.05 nM	–	–	–	–
Brc1cnc2nc(N3CCN4CCC3CC4)oc2c1	926 nM	240 nM	2300 nM	64%	779 nM	2.08 nM	Toxic	–	–	–
Fc1ccccc1-c1ccc2oc(N3CCN4CCC3CC4)nc2n1	> 3770 nM	160 nM	2800 nM	73%	> 7310 nM	3.45 nM	Non-toxic	–	–	–
c1ccc(-c2cnc3oc(N4CCN5CCC4CC5)nc3c2)cc1	3670 nM	264 nM	–	69%	–	2.31 nM	–	–	–	–
c1ccc(-c2cnc3nc(N4CCN5CCC4CC5)oc3c2)cc1	2120 nM	320 nM	–	71%	–	7.04 nM	–	–	–	–
c1cc2oc(N3CCN4CCC3CC4)nc2nc1C1CCCC1	> 5290 nM	525 nM	–	54%	–	5.3 nM	–	–	–	–
c1ccc2oc(N3CCN4CCC3CC4)nc2c1	13 nM	–	–	–	–	22.5 nM	–	183%	–	–
O=c1c(Br)ccc2n1C[C@@H]1CNC[C@H]2C1	–	–	–	–	–	–	–	–	–	15.6 nM

SMILES	Ki [1]	EC50 [2]	IC50 [3]	Efficacy [4]	IC50 [5]	Ki [6]	Activity (CHO)	Activity [7]	Ratio Ki [8]	IC50 [9]
Cc1ccc2nc(N3CCN4CCC3CC4)oc2c1	< 17 nM	–	–	–	–	17.9 nM	–	197%	–	–
CCc1cnc2nc(N3CCN4CCC3CC4)oc2c1	> 5260 nM	300 nM	–	53%	–	22.5 nM	–	–	–	–
c1ccc(Oc2ccc3oc(N4CCN5CCC4CC5)nc3n2)cc1	6830 nM	380 nM	–	63%	–	17.3 nM	–	–	–	–
Fc1cnc2nc(N3CCN4CCC3CC4)oc2c1	6200 nM	213 nM	8700 nM	64%	2480 nM	17.2 nM	Toxic	–	–	–
c1cc(-c2cnc3nc(N4CCN5CCC4CC5)oc3c2)n[nH]1	> 5260 nM	390 nM	–	68%	–	23 nM	–	–	–	–
c1ncc(-c2cnc3nc(N4CCN5CCC4CC5)oc3c2)cn1	> 7140 nM	–	–	–	–	60 nM	–	–	–	–
c1cnc2oc(N3CCN4CCC3CC4)nc2c1	92 nM	–	–	–	–	40.6 nM	–	182%	–	–
Cc1nc2nc(N3CCN4CCC3CC4)oc2cc1F	547 nM	2100 nM	–	36%	–	15.3 nM	–	–	–	–
Cc1ccc2oc(N3CCN4CCC3CC4)nc2c1	3.4 nM	–	–	–	–	33.6 nM	–	287%	–	–
Clc1cnc2oc(N3CCN4CCC3CC4)nc2c1	–	227 nM	–	62%	–	2.59 nM	–	–	–	–
N#Cc1cnc2nc(N3CCN4CCC3CC4)oc2c1	> 5290 nM	510 nM	–	58%	–	6.2 nM	–	–	–	–
c1cc2oc(N3CCN4CCC3CC4)nc2nc1N1CCCC1	6340 nM	470 nM	–	67%	–	1.91 nM	–	–	–	–
c1cc2nc(N3CCN4CCC3CC4)oc2cn1	162 nM	–	–	–	–	309 nM	–	186%	–	–
c1cnc2nc(N3CCN4CCC3CC4)oc2c1	579 nM	–	–	–	–	30.3 nM	–	220%	–	–
Cc1cnc2nc(N3CCN4CCC3CC4)oc2c1	3390 nM	1020 nM	–	55%	–	6.66 nM	–	–	–	–
c1ccc(Oc2cnc3nc(N4CCN5CCC4CC5)oc3c2)cc1	1960 nM	620 nM	–	75%	–	4.16 nM	–	–	–	–
c1cc2oc(N3CCN4CCC3CC4)nc2cn1	2120 nM	–	–	–	–	312 nM	–	156%	–	–
Brc1ccc2oc(N3CCN4CCC3CC4)nc2c1	< 17 nM	–	–	–	–	2.15 nM	–	78%	–	–
CCC(C)c1cnc2nc(N3CCN4CCC3CC4)oc2c1 (stereo unspecified)	–	–	–	–	–	> 1000 nM	–	–	–	–
